Assay results reported in ChEMBL document CHEMBL5678802, “Small-molecule p21-activated kinase inhibitor PF-3758309 is a potent inhibitor of oncogenic signaling and tumor growth” (Proc Natl Acad Sci U S A, 2010).
The source made the active and inactive calls. The rule behind the calls is not given here.

How the values were obtained:
HT-29 = assay: Antiproliferative activity against human HT-29 cells assessed as inhibition of cell proliferation incubated for 3 days by CellTiter-Glo Luminescent Cell Viability Assay; format: functional, cell-based; conditions: HT-29, 72 h
Outline: (§1)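 Cancer cell lines seeded in 384-well plates on day 1; compound added on day 2 and left for 3 days. On day 5 all medium was aspirated, and viable cells were quantified by CellTiter-Glo luminescence, which measures cellular ATP. Dose-dependent effects on proliferation were determined.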

NCI-H441 = assay: Antiproliferative activity against human NCI-H441 cells assessed as inhibition of cell proliferation incubated for 3 days by CellTiter-Glo Luminescent Cell Viability Assay; format: functional, cell-based; conditions: NCI-H441, 72 h
Outline: (§2)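 Cells of each line were plated in 384-well plates on day 1 and exposed to compound from day 2 for 3 days. On day 5 all medium was aspirated. Viable cell number was read by CellTiter-Glo luminescence, which quantifies cellular ATP.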

NCI-H1755 = assay: Antiproliferative activity against human NCI-H1755 cells assessed as inhibition of cell proliferation incubated for 3 days by CellTiter-Glo Luminescent Cell Viability Assay; format: functional, cell-based; conditions: NCI-H1755, 72 h; outline: as §2
Calu-1 = assay: Antiproliferative activity against human Calu-1 cells assessed as inhibition of cell proliferation incubated for 3 days by CellTiter-Glo Luminescent Cell Viability Assay; format: functional, cell-based; conditions: Calu-1, 72 h; outline: as §1
PANC-03-27 = assay: Antiproliferative activity against human PANC-03-27 cells assessed as inhibition of cell proliferation incubated for 3 days by CellTiter-Glo Luminescent Cell Viability Assay; format: functional, cell-based; conditions: PANC-03-27, 72 h; outline: as §2
PSN1 = assay: Antiproliferative activity against human PSN1 cells assessed as inhibition of cell proliferation incubated for 3 days by CellTiter-Glo Luminescent Cell Viability Assay; format: functional, cell-based; conditions: PSN1, 72 h; outline: as §2
[1] = Antiproliferative activity against human PL45 cells assessed as inhibition of cell proliferation incubated for 3 days by CellTiter-Glo Luminescent Cell Viability Assay; format: functional, cell-based; conditions: PL45, 72 h; outline: as §2
DAN-G = assay: Antiproliferative activity against human DAN-G cells assessed as inhibition of cell proliferation incubated for 3 days by CellTiter-Glo Luminescent Cell Viability Assay; format: functional, cell-based; conditions: 72 h; outline: as §1
[2] = Antiproliferative activity against human PaTu 8988s cells assessed as inhibition of cell proliferation incubated for 3 days by CellTiter-Glo Luminescent Cell Viability Assay; format: functional, cell-based; conditions: 72 h; outline: as §2
ASPC1 = assay: Antiproliferative activity against human ASPC1 cells assessed as inhibition of cell proliferation incubated for 3 days by CellTiter-Glo Luminescent Cell Viability Assay; format: functional, cell-based; conditions: ASPC1, 72 h; outline: as §1
HCC827 = assay: Inhibition of anchorage independent cell growth in human HCC827 cells incubated for 6 days by Alamar blue reagent based fluorescence plate reader analysis; format: functional; conditions: HCC827, 144 h
NCI-H1838 = assay: Inhibition of anchorage independent cell growth in human NCI-H1838 cells incubated for 6 days by Alamar blue reagent based fluorescence plate reader analysis; format: functional; conditions: NCI-H1838, 144 h
NCI-H520 = assay: Inhibition of anchorage independent cell growth in human NCI-H520 cells incubated for 6 days by Alamar blue reagent based fluorescence plate reader analysis; format: functional; conditions: NCI-H520, 144 h
HCC1187 = assay: Antiproliferative activity against human HCC1187 cells assessed as inhibition of cell proliferation incubated for 3 days by CellTiter-Glo Luminescent Cell Viability Assay; format: functional, cell-based; conditions: HCC1187, 72 h; outline: as §1
Hs-578T = assay: Antiproliferative activity against human Hs-578T cells assessed as inhibition of cell proliferation incubated for 3 days by CellTiter-Glo Luminescent Cell Viability Assay; format: functional, cell-based; conditions: 72 h; outline: as §1
SK-BR-3 = assay: Antiproliferative activity against human SK-BR-3 cells assessed as inhibition of cell proliferation incubated for 3 days by CellTiter-Glo Luminescent Cell Viability Assay; format: functional, cell-based; conditions: SK-BR-3, 72 h; outline: as §2
[3] = target: Serine/threonine-protein kinase N1 (Homo sapiens) (UniProt Q16512); assay: Inhibition of human PRK1 in presence of ATP relative to control; conditions: concentration not given here
[4] = target: Ribosomal protein S6 kinase alpha-1 (Homo sapiens, UniProt Q15418); assay: Inhibition of human RSK1 assessed as inhibition constant in presence of ATP
[5] = target: Serine/threonine-protein kinase Chk2 (Homo sapiens, UniProt O96017); assay: Inhibition of human CHK2 in presence of ATP by cellular assay
[6] = target: Tyrosine-protein kinase Fgr (Homo sapiens, UniProt P09769); assay: Inhibition of human FGR in presence of ATP by cellular assay
[7] = target: Protein kinase C gamma type (Homo sapiens, UniProt P05129); assay: Inhibition of human PKCgamma in presence of ATP by cellular assay
[8] = Inhibition of YFP/YFP variant coding sequence fused p53/Pin1 (unknown origin) expressed in HEK293 cells incubated for 8 to 24 hrs by fluorescence based analysis; format: cell-based, Homo sapiens
HCT-116 [9] = assay: Downregulation of camptothecin-induced phospho-S474-PAK4 level in human HCT-116 cells at 1 uM preincubated with compound for 15 mins followed by camptothecin stimulation and measured after 20 hrs by Western blot analysis; format: functional, cell-based; conditions: time 20.25 hrs
M24met = assay: Antitumor activity against human M24met cells xenografted in nude mouse assessed as tumor growth inhibition at 25 mg/kg, po administered once daily for 9 to 18 days relative to control; format: functional; conditions: time 9-18 day, read-out: TGI
GTL 16 cell line = assay: Antitumor activity against human GTL-16 cell line xenografted in nude mouse assessed as tumor growth inhibition at 20 mg/kg, po administered once daily for 9 to 18 days relative to control; format: functional; conditions: time 9-18 day, read-out: TGI
Outline: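 Tumor cells were implanted s.c. into the right flank of female nu/nu nude mice aged 6–8 weeks. Animals were randomized into treatment groups once tumors were established (example: day 8 postimplant, about 170 mm3, animals >22 g). Compound in 0.5% methylcellulose was given by oral gavage. Tumors were measured with calipers two to three times per week.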

HCT-116 [10] = assay: Antitumor activity against human HCT-116 cells xenografted in nude mouse assessed as reduction in Ki67 administered orally twice daily for 6 days by immunohistochemical analysis; format: functional; conditions: dose 15-25 mg/kg, route po, time 6.0 day
HCT-116 [11] = assay: Antitumor activity against human HCT-116 cells xenografted in nude mouse assessed as reduction in Src phosphorylation at Y416 residue at 15 to 150 mg/kg/day administered via pump for 18 hrs by Reverse-Phase protein array analysis; format: functional, organism-based; conditions: dose 15-150 mg/kg/day
HCT-116 [12] = assay: Antitumor activity against human HCT-116 cells xenografted in nude mouse assessed as reduction in GSK3beta phosphorylation at S21 residue at 15 to 150 mg/kg/day administered via pump for 18 hrs by Reverse-Phase protein array analysis; format: functional, organism-based; conditions: dose 15-150 mg/kg/day
HCT-116 [13] = assay: Antitumor activity against human HCT-116 cells xenografted in nude mouse assessed as reduction in MEK1 phosphorylation at S221 residue at 15 to 150 mg/kg/day administered via pump for 18 hrs by Reverse-Phase protein array analysis; format: functional, organism-based; conditions: dose 15-150 mg/kg/day
HCT-116 [14] = assay: Antitumor activity against human HCT-116 cells xenografted in nude mouse assessed as reduction in Elk phosphorylation at S383 residue at 15 to 150 mg/kg/day administered via pump for 18 hrs by Reverse-Phase protein array analysis; format: functional, organism-based; conditions: dose 15-150 mg/kg/day

Serine/threonine-protein kinase N1 (Homo sapiens), sequence (Q16512 2-942 limits assumed): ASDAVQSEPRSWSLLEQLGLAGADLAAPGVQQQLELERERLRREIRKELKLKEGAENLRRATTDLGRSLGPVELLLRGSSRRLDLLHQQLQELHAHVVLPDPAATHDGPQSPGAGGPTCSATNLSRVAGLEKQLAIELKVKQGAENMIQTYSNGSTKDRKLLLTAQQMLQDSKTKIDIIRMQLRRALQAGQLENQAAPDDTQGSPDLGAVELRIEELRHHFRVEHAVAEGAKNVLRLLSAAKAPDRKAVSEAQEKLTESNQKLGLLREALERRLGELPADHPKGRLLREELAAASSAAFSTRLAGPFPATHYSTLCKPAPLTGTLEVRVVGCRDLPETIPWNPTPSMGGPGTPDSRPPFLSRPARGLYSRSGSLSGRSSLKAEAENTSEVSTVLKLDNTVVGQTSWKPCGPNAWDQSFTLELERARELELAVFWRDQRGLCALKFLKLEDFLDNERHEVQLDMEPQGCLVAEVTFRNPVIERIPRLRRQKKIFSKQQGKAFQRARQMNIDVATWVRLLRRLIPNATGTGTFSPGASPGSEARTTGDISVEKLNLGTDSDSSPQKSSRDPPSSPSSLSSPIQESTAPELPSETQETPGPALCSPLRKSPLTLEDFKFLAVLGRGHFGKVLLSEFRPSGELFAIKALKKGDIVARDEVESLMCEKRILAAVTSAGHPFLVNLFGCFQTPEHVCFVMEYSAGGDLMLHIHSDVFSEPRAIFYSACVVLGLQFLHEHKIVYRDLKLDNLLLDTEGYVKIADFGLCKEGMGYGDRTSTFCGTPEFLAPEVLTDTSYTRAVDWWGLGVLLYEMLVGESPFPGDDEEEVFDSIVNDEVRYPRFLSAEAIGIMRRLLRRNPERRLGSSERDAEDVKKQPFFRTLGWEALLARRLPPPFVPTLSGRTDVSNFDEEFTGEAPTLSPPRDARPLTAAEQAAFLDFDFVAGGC
Ribosomal protein S6 kinase alpha-1, sequence (Q15418 whole entry): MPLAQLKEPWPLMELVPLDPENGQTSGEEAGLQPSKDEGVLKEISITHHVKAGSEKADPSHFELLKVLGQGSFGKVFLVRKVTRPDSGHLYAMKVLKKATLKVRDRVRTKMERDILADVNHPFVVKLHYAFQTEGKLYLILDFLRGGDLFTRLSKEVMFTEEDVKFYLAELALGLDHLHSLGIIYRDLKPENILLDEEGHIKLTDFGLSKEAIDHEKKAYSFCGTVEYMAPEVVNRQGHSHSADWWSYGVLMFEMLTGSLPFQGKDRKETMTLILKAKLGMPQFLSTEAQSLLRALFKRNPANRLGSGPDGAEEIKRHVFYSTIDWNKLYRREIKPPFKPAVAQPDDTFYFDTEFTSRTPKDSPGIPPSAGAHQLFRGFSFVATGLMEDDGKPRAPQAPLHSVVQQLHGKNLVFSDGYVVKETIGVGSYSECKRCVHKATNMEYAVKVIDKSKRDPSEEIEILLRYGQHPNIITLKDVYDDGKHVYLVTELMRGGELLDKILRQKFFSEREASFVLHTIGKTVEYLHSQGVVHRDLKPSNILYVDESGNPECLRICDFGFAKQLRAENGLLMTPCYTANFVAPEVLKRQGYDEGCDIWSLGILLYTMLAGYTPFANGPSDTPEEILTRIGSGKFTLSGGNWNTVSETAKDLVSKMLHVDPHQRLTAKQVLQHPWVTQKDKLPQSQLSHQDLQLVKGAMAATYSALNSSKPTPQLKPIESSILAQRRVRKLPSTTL
Serine/threonine-protein kinase Chk2, sequence (O96017 whole entry): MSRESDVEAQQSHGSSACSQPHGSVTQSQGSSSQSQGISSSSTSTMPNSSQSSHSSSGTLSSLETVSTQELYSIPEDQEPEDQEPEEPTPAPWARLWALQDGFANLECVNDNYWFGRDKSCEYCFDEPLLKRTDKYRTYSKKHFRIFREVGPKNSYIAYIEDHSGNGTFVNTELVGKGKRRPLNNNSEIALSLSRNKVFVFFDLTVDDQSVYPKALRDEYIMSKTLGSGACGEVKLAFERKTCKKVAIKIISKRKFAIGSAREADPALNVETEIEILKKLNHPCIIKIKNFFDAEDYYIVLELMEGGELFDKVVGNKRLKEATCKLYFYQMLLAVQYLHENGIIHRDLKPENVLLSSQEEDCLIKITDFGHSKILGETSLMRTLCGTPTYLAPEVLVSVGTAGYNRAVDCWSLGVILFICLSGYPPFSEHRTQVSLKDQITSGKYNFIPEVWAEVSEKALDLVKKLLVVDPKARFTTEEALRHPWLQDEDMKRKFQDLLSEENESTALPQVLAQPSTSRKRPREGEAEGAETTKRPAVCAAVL
Tyrosine-protein kinase Fgr, sequence (P09769 whole entry): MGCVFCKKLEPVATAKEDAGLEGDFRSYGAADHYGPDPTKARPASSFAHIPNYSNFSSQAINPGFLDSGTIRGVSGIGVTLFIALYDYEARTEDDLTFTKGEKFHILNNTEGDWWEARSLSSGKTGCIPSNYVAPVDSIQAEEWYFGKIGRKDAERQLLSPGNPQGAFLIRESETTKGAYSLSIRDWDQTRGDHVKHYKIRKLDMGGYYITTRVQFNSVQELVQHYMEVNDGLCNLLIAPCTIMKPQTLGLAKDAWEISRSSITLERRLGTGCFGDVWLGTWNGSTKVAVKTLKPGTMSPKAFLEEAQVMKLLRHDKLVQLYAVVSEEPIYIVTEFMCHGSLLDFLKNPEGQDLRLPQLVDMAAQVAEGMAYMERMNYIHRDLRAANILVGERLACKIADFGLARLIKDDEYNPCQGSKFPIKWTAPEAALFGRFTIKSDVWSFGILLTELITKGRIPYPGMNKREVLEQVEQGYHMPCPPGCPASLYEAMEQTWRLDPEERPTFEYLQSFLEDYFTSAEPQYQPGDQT

With `Cc1nc(Nc2n[nH]c3c2CN(C(=O)N[C@H](CN(C)C)c2ccccc2)C3(C)C)c2sccc2n1` [PF-03758309] as the molecule, how does the IC50 (HT-29) read?
Its IC50 is 4.3 nM.

And the IC50 (NCI-H441)?
The IC50 was 9.2 nM.

And the IC50 (NCI-H1755)?
Its IC50 is 15 nM.

What about the IC50 (Calu-1) of the same molecule?
The IC50 was 167 nM.

And the IC50 (PANC-03-27)?
Its IC50 is 32 nM.

And the IC50 (PSN1)?
Its IC50 is 34 nM.

What about the IC50 [1] of the same molecule?
Its IC50 is 53 nM.

And the IC50 (DAN-G)?
The IC50 was 518 nM.

What about the IC50 [2] of the same molecule?
The IC50 was 738 nM.

And the IC50 (ASPC1)?
Its IC50 is 1800 nM.

What about the IC50 (HCC827) of the same molecule?
The IC50 was 2.18 nM.

And the IC50 (NCI-H1838)?
The IC50 was 9.59 nM.

And the IC50 (NCI-H520)?
The IC50 was 1.13 nM.

What about the IC50 (HCC1187) of the same molecule?
The IC50 was 0.24 nM.

What about the IC50 (Hs-578T) of the same molecule?
The IC50 was 0.37 nM.

And the IC50 (SK-BR-3)?
The IC50 was 132 nM.

And the inhibition [3]?
Its inhibition is 86%.

What about the Ki [4] of the same molecule?
Its Ki is 5 nM.

And the IC50 [5]?
The IC50 was 302 nM.

What about the IC50 [6] of the same molecule?
The IC50 was 4680 nM.

What about the IC50 [7] of the same molecule?
The IC50 was 4740 nM.

And the IC50 [8]?
The IC50 was 5.7 nM.

And the Activity (HCT-116 [9])?
Its Activity is “Active”.

And the inhibition in vivo at 25 mg/kg (M24met)?
The inhibition in vivo at 25 mg/kg was 85%.

And the inhibition in vivo at 20 mg/kg (GTL 16 cell line)?
The inhibition in vivo at 20 mg/kg was 28%.

And the Activity (HCT-116 [10])?
The Activity was “Dose-Dependent Effect”.

What about the Activity (HCT-116 [11]) of the same molecule?
The Activity was “Active”.

What about the Activity (HCT-116 [12]) of the same molecule?
The Activity was “Active”.

And the Activity (HCT-116 [13])?
The Activity was “Active”.

What about the Activity (HCT-116 [14]) of the same molecule?
Its Activity is “Active”.
